Source: PubChem
OX1R antag-1: blocks the human orexin 1 receptor; O43613; CHO/OX1R cells, Fluo-8 calcium fluorescence, orexin A; inhibition, % at 5 µM; actives 0.43% (n = 330,000);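 active = inhibition above its plate's threshold, mean inhibition of all tested compounds on the plate plus 3 SD, cut at about 37% in these data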;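 also: 0% = orexin A challenge wells and 100% = SB-334867-A antagonist wells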
GPR7 antagonist: human neuropeptides B/W receptor 1 antagonism | actives 1.1% (n = 290,000) | inhibition, % at 4.4 µM | AID 1861 | GPR7-expressing cells, fluorescence antagonist assay; in the data active = inhibition above about 16%, passing the limit was not always enough;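 also: cells stimulated with the agonist NPW; 0% = agonist with vehicle and 100% = vehicle without agonist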
Target sequence (P48145 whole entry, looked up): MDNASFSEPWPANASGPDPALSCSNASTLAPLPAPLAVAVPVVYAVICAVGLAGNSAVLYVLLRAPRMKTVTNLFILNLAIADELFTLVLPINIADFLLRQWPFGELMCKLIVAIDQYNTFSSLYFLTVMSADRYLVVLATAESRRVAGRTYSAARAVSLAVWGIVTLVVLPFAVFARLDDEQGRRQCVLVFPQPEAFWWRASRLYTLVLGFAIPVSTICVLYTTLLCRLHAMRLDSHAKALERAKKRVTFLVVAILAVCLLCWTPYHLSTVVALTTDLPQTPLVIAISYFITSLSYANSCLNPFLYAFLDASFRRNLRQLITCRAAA
OX1R antag-2: antagonists of human orexin 1 receptor (OX1R); OX1R-expressing cells, FRET antagonist read-out; actives 1.8% (n = 330,000); inhibition, % at 6.6 µM; in the data active = inhibition mostly above about 38%, no sharp cut-off; inactive = mostly below about 40%;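 also: 0% = agonist challenge alone and 100% = reference antagonist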
CHO parental Ca: counter-screen: ATP calcium response change in parental CHO cells. parental CHO-K1, ATP-induced calcium, Fluo-8 fluorescence. inhibition, % at 5.6 µM. actives 0.63% (n = 330,000);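 active = inhibition above that plate's mean sample inhibition plus 3 SD, cut at about 26% in these data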;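 also: 0% = ATP-challenged DMSO wells and 100% = DMSO wells without ATP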
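Test system: untransfected parental CHO cell line. Compound: one dose, 5.6 µM nominal. Detection: intracellular calcium via Fluo-8 no-wash fluorescent dye. Measure: % inhibition. Benchmarks: ATP-challenged DMSO wells low, unchallenged DMSO wells high.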
TAAR1 ag: human TAAR1 agonism | activation, % at 3 µM | Q96RJ0 | AID 624467 | actives 0.99% (n = 360,000) | CHO RD-HGA16 TAAR1, Fluo-8 calcium fluorescence; vehicle wells 0%, saturating PEA agonist 100%;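 active = activation above the mean activation of all test compounds in the run plus 3 SD, cut at about 38% in these data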
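System: CHO-derived RD-HGA16 cells with stable Gα16 and human TAAR1 / Times: 17-24 h plating, Fluo-8 75 min 37 °C, 30 min RT / Technique: calcium-sensitive Fluo-8 signal, excitation 470-495, emission 515-575 nm / Measure: % activation relative to PEA EC100 response / Benchmarks: DMSO and PEA EC100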
TAAR1 antagonist: human TAAR1 antagonism. Q96RJ0. CHO RD-HGA16 TAAR1, Fluo-8 calcium fluorescence, antagonist. inhibition, % at 3 µM. actives 1.5% (n = 360,000);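 active = inhibition above a per-plate cutoff, the mean inhibition of test compounds on that plate plus 3 SD, cut at about 49% in these data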;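 also: 0% = DMSO plus EC80 beta-PEA response and 100% = DMSO alone without agonist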
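Test system: hTAAR1-expressing CHO RD-HGA16 cells, Gα16-coupled; Probe or stimulus: EC80 β-phenethylamine stimulus; Compound dosing: single nominal final test compound concentration of 3 µM; Timing: 140 s kinetic read after compound, 140 s after agonist; Signal: Fluo-8 calcium-sensitive fluorescence; Measure: % inhibition of agonist calcium response; Controls: DMSO and EC80 PEA controls.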
nonsel antag count: counter-screen for TAAR1 antagonists: nonselective antagonists. shares compounds with TAAR1 antagonist. counterscreen cell line, calcium fluorescence, antagonist mode. inhibition, % at 3 µM. actives 77% (n = 2,400); in the data active = inhibition above about 22%;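 also: CHO-Ga16 host cells stimulated with ATP at an EC80 level; 0% = agonist EC80 plus vehicle and 100% = vehicle without agonist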
TAAR1 antag conf: confirmation of human TAAR1 antagonists | shares compounds with TAAR1 antagonist | TAAR1-expressing cells, fluorescence antagonist read-out | inhibition, % at 3 µM | actives 40% (n = 2,400); in the data active = inhibition above about 49%;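 also: CHO-Ga16 host cells challenged with agonist PEA near its EC80; 0% = agonist at EC80 plus vehicle and 100% = vehicle with no agonist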
Ga16 nonsel ag: nonselective Ga16 agonism, counter-screen | shares compounds with TAAR1 antagonist | Ga16-expressing cells, calcium fluorescence, agonist counterscreen | activation, % at 3 µM | actives 18% (n = 2,400) | AID 651953; in the data active = activation above about 12%;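 also: 0% = vehicle wells and 100% = saturating stimulus response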
TAAR1 ag counter: activates human TAAR1 in antagonist counter-screen. shares compounds with TAAR1 antagonist. hTAAR1 cell line, fluorescence activation, agonist mode. activation, % at 3 µM. actives 2% (n = 2,400). AID 651955; in the data active = activation above about 37%;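 also: CHO cells stably expressing TAAR1 with calcium dye readout; 0% = DMSO vehicle and 100% = full agonist response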
* hit, by the source's call; x = no result shown. An excerpt weighted towards active compounds, which were near 4.6% of everything screened.

SMILES	OX1R antag-1	GPR7 antagonist	OX1R antag-2	CHO parental Ca	TAAR1 ag	TAAR1 antagonist	nonsel antag count	TAAR1 antag conf	Ga16 nonsel ag	TAAR1 ag counter
COc1cccc(N2CCN(C(=O)C3CCCN(c4ncnc5c4nc4n5CCCCC4)C3)CC2)c1 (stereo not drawn)	-29	-15	-5	-39	22	55*	34*	49*	12*	17
COc1cccc(OC)c1C(=O)Nc1cc(C)nn1-c1nc2ccccc2[nH]1	-9	-28	18	-20	8	69*	28*	49*	4	0
Nc1c(C(=O)Nn2cnnc2)cc([N+](=O)[O-])cc1[N+](=O)[O-]	3	2	64	-7	x	x	x	x	x	x
Oc1c(N=NC(=S)Nc2ccccc2F)c2ccccc2n1Cc1ccccc1F	-19	-10	42	-1	7	54*	-2	30	5	4
COc1ccc2ccccc2c1CN1CCN(c2ncc(Cc3ccccc3)cn2)CC1	x	x	x	x	1	-70	x	x	x	x
COCc1[nH]nc2c1C(c1ccc(F)cc1)NC2=O (stereo not drawn)	x	x	x	x	2	-19	x	x	x	x
O=C1Nc2ccc(Br)cc2C1=C1CCCCC1	-1	-7	3	-17	13	76*	17	36	6	7
COc1cccc2sc3ccc(C#CC4(N)CCCCC4)cc3c(=O)c12	-7	-9	6	-14	18	17	x	x	x	x
COc1ccc(NC(=O)c2cc(-c3ccccn3)nc3ccccc23)cc1S(=O)(=O)N(C)C	-6	x	17	-19	22	69*	25*	43	9	10
COc1cc(C(=O)OCc2csc(CC(=O)Nc3cc(C)ccc3C)n2)ccc1OC(F)F	x	x	x	x	9	66*	42*	53*	8	5
O=C(Nc1cccc(NC(=O)c2sc3ccccc3c2Cl)c1)c1ccco1	-6	-13	76*	-22	8	55*	19	21	2	-3
COC(=O)c1ccc(C)c(NC(=O)CSc2nnc3ccccn23)c1	-5	x	6	-16	-2	87*	3	0	0	10
O=C(N/N=C/c1c[nH]c2ccccc12)c1ccccc1	-10	-4	-9	-4	2	-11	x	x	x	x
CN(C)S(=O)(=O)n1cc(/C=C(\NC(=O)c2ccccc2Cl)C(=O)NCCCn2ccnc2)c2ccccc21	-29	-2	11	-32	8	55*	17	31	7	3
CCC(CO)Oc1cc(NCc2cccc(OC)c2)c2ncn(C(C)C)c2c1 (stereo not drawn)	-22	x	17	-8	14	106*	9	2	0	0
COc1cc(/C=N/NC(=O)C(=O)/C=C2\NC(C)(C)Cc3ccccc32)ccc1O	-22	-27	17	-11	1	52*	23*	33	6	11
CSc1ccc(CCNC(=O)c2nn(C)c3c2CS(=O)(=O)c2ccccc2-3)cc1	-6	12	18	-2	8	61*	34*	50*	8	8
Cc1cc2c(c(=O)o1)[C@@]1(C(=O)N(C)c3cccc(Br)c31)C1=C(CCCC1=O)O2	x	x	x	x	2	-22	x	x	x	x
Cc1ccc(C)c(NC(=O)CSc2nc3ccccc3nc2N2CCOCC2)c1	-8	-2	-1	-2	1	-17	x	x	x	x
Cc1cccc2nc(-c3ccccc3)c(-c3ccc(CN4CCC5(CC4)CNc4ccccc45)cc3)nc12	x	x	x	x	-2	-29	x	x	x	x
